What was measured:
Format in all cases: ADME
[1] = Drug metabolism in phenobarbital-induced rat liver microsomes assessed as cytochrome P450-mediated 4-hydroxy-3-(3-oxo-1-phenyl-1-butenyl)-2H-1-benzopyran-2-one metabolite formation at 3 umol measured per nmol of CYP450 under acidic conditions by LC-UV analysis in presence of cumene hydroperoxide
Procedure, shortened: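 Phenobarbital-induced rat liver microsomes (100 mg/kg/day ip for 3 days) with 8.0 mg protein and warfarin sodium 3.0 × 10^-6 mol in 4.0 mL TES–MgCl2 buffer, pH 7.4, at 37 °C. No NADPH generating system; started with cumene hydroperoxide 3.3 × 10^-5 mol and stopped after 5 min. Products quantified by LC against external standards.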

[2] = Drug metabolism in PCN-induced rat liver microsomes assessed as cytochrome P450-mediated 4-hydroxy-3-(3-oxo-1-phenyl-1-butenyl)-2H-1-benzopyran-2-one metabolite formation at 0.15 mmol measured per nmol of CYP450 under acidic conditions by LC-UV analysis in presence of cumene hydroperoxide
Procedure, shortened: (§1)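 Liver microsomes from PCN-induced rats (100 mg/kg/day ip in corn oil for 3 days), 200 mL at 2.0 mg protein/mL in TES–MgCl2, pH 7.4, with (R)-warfarin sodium 1.5 × 10^-4 mol. Preincubated 5 min at 37 °C with shaking, started with cumene hydroperoxide 1.6 × 10^-4 mol, given a second equal addition at 10 min, stopped at 30 min on ice. Product isolated by preparative C18 LC.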

[3] = Drug metabolism in PCN-induced rat liver microsomes assessed as cytochrome P450-mediated 4-oxo-3-(3-oxo-1-phenylbut-1-enyl)-4H-chromen-2-olate metabolite formation at 0.15 mmol measured under basic conditions by LC-UV analysis in presence of cumene hydroperoxide; procedure, shortened: as §1
[4] = Drug metabolism in rat liver microsomes assessed as cytochrome P450-mediated 4-hydroxy-3-(3-oxo-1-phenyl-1-butenyl)-2H-1-benzopyran-2-one metabolite formation measured for 10 mins by LC-UV analysis
Procedure, shortened: (§2)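 Time course with (S)-warfarin in uninduced rat liver microsomes (cytochrome P-450 1.0 nmol/mg protein; protein 2 mg/mL) at 37 °C and pH 7.4. NADPH-supported TES–MgCl2 incubation, with products quantified by LC. Single determination from a pool of five rats.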

[5] = Drug metabolism in rat liver microsomes assessed as cytochrome P450-mediated 4'-hydroxywarfarin metabolite formation measured for 10 mins by LC-UV analysis; procedure, shortened: as §2
[6] = Drug metabolism in rat liver microsomes assessed as cytochrome P450-mediated 6-hydroxywarfarin metabolite formation measured for 10 mins by LC-UV analysis; procedure, shortened: as §2
[7] = Drug metabolism in rat liver microsomes assessed as cytochrome P450-mediated 7-hydroxywarfarin metabolite formation measured for 10 mins by LC-UV analysis; procedure, shortened: as §2
[8] = Drug metabolism in rat liver microsomes assessed as cytochrome P450-mediated 4-hydroxy-3-(3-oxo-1-phenyl-1-butenyl)-2H-1-benzopyran-2-one metabolite formation measured after 10 mins by LC-UV analysis; procedure, shortened: as §2
[9] = Drug metabolism in rat liver microsomes assessed as cytochrome P450-mediated 4'-hydroxywarfarin metabolite formation measured after 10 mins by LC-UV analysis; procedure, shortened: as §2
[10] = Drug metabolism in rat liver microsomes assessed as cytochrome P450-mediated 6-hydroxywarfarin metabolite formation measured after 10 mins by LC-UV analysis; procedure, shortened: as §2
[11] = Drug metabolism in rat liver microsomes assessed as cytochrome P450-mediated 7-hydroxywarfarin metabolite formation measured after 10 mins by LC-UV analysis; procedure, shortened: as §2
[12] = Activity at cytochrome P450 in PCN-induced rat liver microsomes treated with (R)-warfarin at 0.15 mmol measured under basic conditions by LC-UV analysis in presence of cumene hydroperoxide
Procedure, shortened: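 PCN-induced rat liver microsomes (PCN 100 mg/kg/day ip in corn oil for 3 days; killed 24 h after last dose): 200 mL of microsomes at 2.0 mg protein/mL in TES-MgCl2 buffer pH 7.4, with (R)-warfarin sodium 1.5 × 10^-4 mol. Shaken 5 min at 37 °C, then started with cumene hydroperoxide 1.6 × 10^-4 mol, re-added at 10 min, stopped at 30 min on ice. Product collected by preparative C18 LC.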

[13] = Activity at cytochrome P450 in rat liver microsomes treated with (S)-warfarin at 3 umol measured under basic conditions by LC-UV analysis in presence of NADPH
Procedure, shortened: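 Male Wistar rat hepatic microsomes, 8.0 mg protein in 4.0 mL 0.01 M TES-0.002 M MgCl2, pH 7.4. Enantiopure warfarin sodium 1.0 mg (3.0 × 10^-6 mol) with an NADPH-generating system (NADP 1.25 μmol, glucose 6-phosphate 62.1 μmol). Preincubated 1.0 min at 37 °C, started with G6P dehydrogenase 5.0 units, stopped after 10 min by filtration. Metabolites separated and quantified by LC against external standards.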

[14] = Activity at cytochrome P450 in phenobarbital-induced rat liver microsomes treated with (S)-warfarin at 3 umol measured under basic conditions by LC-UV analysis in presence of NADPH
Procedure, shortened: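 Phenobarbital induction: 100 mg/kg/day ip in saline for 3 days, microsomes isolated 24 h after the last dose. Incubation in 4.0 mL 0.01 M TES-0.002 M MgCl2, pH 7.4, with warfarin sodium 1.0 mg (3.0 × 10^-6 mol), NADP 1.25 μmol, glucose 6-phosphate 62.1 μmol and 8.0 mg microsomal protein. Preincubated 1.0 min at 37 °C, started with G6P dehydrogenase 5.0 units, stopped after 10 min by filtration. Metabolites quantified by LC against external standards.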

Drug metabolism [12] | Drug metabolism [13] | Drug metabolism [14] | Structure (SMILES) | Drug metabolism [1] [nmol/min] | Drug metabolism [2] [nmol/min] | Drug metabolism [3] | Drug metabolism [4] | Drug metabolism [5] | Drug metabolism [6] | Drug metabolism [7] | Drug metabolism [8] | Drug metabolism [9] | Drug metabolism [10] | Drug metabolism [11]
– | – | – | CC(=O)C[C@H](c1ccccc1)c1c(O)c2ccccc2oc1=O | 0.15 | 0.423 | metabolite_detected | metabolite_detected | metabolite_detected | metabolite_detected | metabolite_detected | metabolite_notdetected | metabolite_detected | metabolite_detected | metabolite_detected
metabolite_detected | metabolite_detected | metabolite_detected | CC(=O)/C=C(\c1ccccc1)c1c(O)oc2ccccc2c1=O | – | – | – | – | – | – | – | – | – | – | –
